Bioassay records from PubChem.
A selection: hits, their analogues and other compounds. The true share with any hit is near 1.2%.
NSD2 HMT inh: inhibitors of human histone methyltransferase NSD2; O96028; NSD2 peptide methylation, AlphaScreen, 120 min; inhibition, % at 12.5 µM; hit rate 0.54% among 310,000; AID 743445; in the data active means inhibition above about 50%
FN deposition inh: fibronectin deposition inhibition | hit rate 0.086% among 350,000 | inhibition, % at 12.6 µM | AID 743247 | AH1F fibroblasts, Alexa488-fibronectin deposition fluorescence, overnight;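 active means mean inhibition across replicates of 30% or more, regardless of how many single replicates reach that level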;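 further: positive control wells lacked labelled fibronectin entirely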
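Material – AH1F fibroblast monolayer, labelled fibronectin deposition · Reagent – labelled fibronectin 24 nM · Timing – 1 h adhesion, overnight exposure · Measured by – fluorescence at 485 nm excitation, 525 nm emission · Read-out – inhibition of fibronectin deposition signal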
Glyco luc inh: N-linked glycosylation inhibition; D54 ERlucT glycosylation luciferase reporter, 24 h; percent of 100 nM tunicamycin response; reporter increase, % at 12.5 µM; hit rate 0.23% among 360,000;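 active means mean luciferase reporter signal, scaled so untreated is 0 and the glycosylation-blocking control 100, at or above a set limit in every replicate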;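 further: luciferase carries N-glycosylation sites so blocking glycosylation raises the light; 0% = median of neutral control wells and 100% = median of 100 nM tunicamycin wells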
RAD52 inh: inhibitors of human RAD52 DNA annealing. recombinant RAD52 DNA annealing, FRET fluorescence. inhibition, % at 18.7 µM. hit rate 0.46% among 360,000. AID 651710;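 active means every replicate showing at least 50% inhibition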
AF4-AF9 inh: inhibitors of human MLL-AF4/AF9 interaction. inhibition, % at 10 µM. AID 651704. AlphaScreen, biotin-AF4 peptide binding to FLAG-AF9. P42568. hit rate 0.47% among 350,000;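 active means every replicate reaching a set inhibition limit, whatever the replicate mean, cut at about 25% in these data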;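 further: 0% = plate neutral control median and 100% = total signal loss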
RAD54 inh: blocks human RAD54 Holliday junction branch migration. hit rate 0.14% among 360,000. Q92698. FAM/BHQ fluorescence. AID 602329. inhibition, % at 10.4 µM;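 active means mean normalized replicate activity at least 40 and at least half of replicates scoring 40 or more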;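 further: 0% = median of neutral control wells and 100% = median of positive control wells; inhibitors cause a drop in the FAM fluorescence signal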
Target sequence (Q92698 whole entry, looked up): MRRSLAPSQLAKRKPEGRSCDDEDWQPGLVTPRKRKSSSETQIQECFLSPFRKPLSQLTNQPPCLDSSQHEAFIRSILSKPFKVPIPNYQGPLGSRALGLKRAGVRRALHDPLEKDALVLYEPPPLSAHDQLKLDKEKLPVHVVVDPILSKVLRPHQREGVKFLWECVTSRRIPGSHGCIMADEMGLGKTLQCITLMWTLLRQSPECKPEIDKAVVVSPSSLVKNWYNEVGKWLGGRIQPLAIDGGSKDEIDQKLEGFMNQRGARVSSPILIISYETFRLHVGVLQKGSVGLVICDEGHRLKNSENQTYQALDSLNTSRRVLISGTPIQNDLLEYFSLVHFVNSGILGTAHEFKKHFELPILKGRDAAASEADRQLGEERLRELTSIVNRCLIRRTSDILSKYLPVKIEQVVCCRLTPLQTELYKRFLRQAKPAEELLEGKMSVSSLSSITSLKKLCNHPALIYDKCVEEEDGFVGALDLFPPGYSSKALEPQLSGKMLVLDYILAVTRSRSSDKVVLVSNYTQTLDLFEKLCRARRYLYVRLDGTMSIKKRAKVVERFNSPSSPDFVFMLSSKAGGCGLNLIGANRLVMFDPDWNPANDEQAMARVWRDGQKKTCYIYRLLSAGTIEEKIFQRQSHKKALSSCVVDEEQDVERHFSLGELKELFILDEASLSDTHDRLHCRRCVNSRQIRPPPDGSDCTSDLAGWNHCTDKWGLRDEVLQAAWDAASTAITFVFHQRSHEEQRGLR
* = called active by the depositor; i = inactive; · = not tested or not shown.

SMILES | NSD2 HMT inh | FN deposition inh | Glyco luc inh | RAD52 inh | AF4-AF9 inh | RAD54 inh
COC(=O)[C@@H]1[C@@H](CO)[C@@H]2Cn3c(ccc(C4=CCCCC4)c3=O)[C@H]1N2Cc1ccccc1OC | · | · | · | 5.4 | 3.7 | ·
CCCCn1c(O)c(C(CC)=NC(C)c2ccccc2)c(=O)[nH]c1=O (stereo unspecified) | 8.6 | · | 1.9 | -21.4 | 5.9 | 3.9
COCC(=O)N1[C@@H]2c3ccc(C4=CCCC4)c(=O)n3C[C@H]1[C@H](CO)[C@H]2C(=O)OC | · | · | · | -20.4 | -0.9 | 8.4
C[CH2][Hg][S]c1ccccc1C(=O)O | · | 26.3 | 63.2* | -11.4 | -7.2 | 2.2
Cc1ccccc1NC(=NCCCN1CC1)Nc1ccccc1C | 44.0 | 2.0 | -15.8 | -4.7 | 77.8* | ·
CCOc1ccccc1-n1c(O)c(C=Nc2ccc(N(CC)CC)cc2)c(=O)[nH]c1=O | -2.9 | · | 29.1* | · | · | -17.0
O=P1(c2ccccc2)Nc2ccccc2N1c1ccccc1 (stereo unspecified) | 15.9 | 4.3 | -3.8 | -5.4 | 27.6* | 2.2
COC(=O)C[C@@H]1CC[C@H]2NC[C@@H](O)COC[C@@H]2O1 | · | 7.3 | · | · | · | -5.0
COC(=O)[C@@H]1[C@@H](CO)[C@@H]2Cn3c(ccc(-c4ccncc4)c3=O)[C@H]1N2S(=O)(=O)c1ccccc1C | · | · | · | 1.9 | -24.3 | -12.7
C/C=C/c1ccc(C2[C@@H]3CN(Cc4cccnc4)C[C@H]2N3)cc1 (stereo partly specified) | · | -0.9 | · | 58.4* | 13.8 | ·
COc1cc2c(cc1O)C[C@H]1NCCc3cc4c(c-2c31)OCO4 | · | -11.0 | 18.1 | 89.0* | 11.9 | 21.0
CCOc1cc2c(cc1OCC)-n1cccc1C(c1cc(OC)ccc1F)NC2 (stereo unspecified) | 8.0 | 7.9 | 0.0 | -8.8 | 27.4* | 1.8
FC(F)(F)CN1C[C@@H]2C(c3ccc(Br)cc3)[C@H](C1)N2CC1CC1 (stereo partly specified) | · | 19.8 | · | · | · | ·
NC(N)=Nc1ccc2[nH]c3c(c2c1)C[C@@]1(O)[C@H]2Cc4ccc(O)c5c4[C@@]1(CCN2CC1CC1)[C@H]3O5 | · | · | -4.8 | · | · | 53.7*
CN(C)c1ccc(NC(=O)CN2C(=O)CN=C(c3ccccc3)c3cc(Cl)ccc32)cc1 | · | -8.2 | 1.3 | 1.4 | 27.2* | 7.8
COc1ccc(C(=O)N/N=C/C23CC[C@@H](O)CC2(O)CC[C@@H]2[C@@H]3CCC3(C)C(C4=CC(=O)OC4)CCC23O)cc1 (stereo partly specified) | 0.8 | 0.9 | 37.7* | -7.6 | 3.4 | ·
COC(=O)[C@@H]1[C@@H](CO)[C@@H]2Cn3c(ccc(-c4ccccc4)c3=O)[C@H]1N2S(=O)(=O)c1ccccc1C | · | · | · | 1.0 | 1.8 | 2.3
CCC(=O)N1[C@@H]2c3ccc(C4=CCCC4)c(=O)n3C[C@H]1[C@H](CO)[C@H]2C(=O)OC | · | -2.9 | · | -10.7 | 6.1 | -12.4
CC(C)OCCCNC(=O)c1c(N)n(CC2CCCO2)c2nc3ccccc3nc12 (stereo unspecified) | 98.5* | · | 3.4 | -23.0 | -28.2 | ·
O=C1NC(=O)N(c2ccccc2F)C(=O)/C1=C/c1ccc(Sc2nc3ccccc3[nH]2)o1 | 87.0* | -5.8 | 1.6 | i | -7.5 | -43.9
CC(C)NC(=O)N1CC2C(c3ccccc3)C(C1)N2C (stereo unspecified) | · | -3.0 | · | · | · | ·
O=C1NC(=O)[C@]2(Cc3ccccc3N3CCN(c4ccccc4)CC32)C(=O)N1c1ccccc1 (stereo partly specified) | 3.7 | 31.3* | -3.4 | · | · | -1.9
C=CCN1[C@@H]2CN(C(=O)NC(C)C)C[C@H]1C2c1ccc(Br)cc1 (stereo partly specified) | · | -8.3 | · | · | · | ·
COc1ccc(C#Cc2ccc([C@H]3[C@@H](CO)N4CCCCN(C(=O)Cc5ccncc5)C[C@@H]34)cc2)cc1 | · | · | · | -73.0 | -2.1 | -19.7
CC[n+]1c(-c2ccccc2)c2cc(N)ccc2c2ccc(N)cc21 | 177.6* | 3.3 | -14.0 | -49.6 | 30.5* | ·
SMILES | NSD2 HMT inh | FN deposition inh | Glyco luc inh | RAD52 inh | AF4-AF9 inh | RAD54 inh
CN1[C@@H]2CN(CC3CC3)C[C@H]1C2c1ccc(Br)cc1 (stereo partly specified) | · | 6.9 | · | · | · | ·
O=C1NC(=O)N(c2cccc(Cl)c2)C(=O)/C1=C\c1ccc(Sc2nc3ccccc3[nH]2)o1 | 70.6* | -10.8 | 1.3 | -350.5 | 0.4 | ·
O=C(O)[C@H]1[C@H](CO)[C@H]2Cn3c(ccc(-c4ccncc4)c3=O)[C@@H]1N2C(=O)C1CCCC1 | · | · | · | -31.7 | -15.4 | ·
Nc1nonc1C(=O)N/N=C/c1ccc([N+](=O)[O-])o1 | 8.1 | 4.7 | 29.8* | · | · | ·
CC(=O)OC(C)(C)/C=C/C(=O)[C@](C)(O)[C@H]1[C@H](O)C[C@@]2(C)[C@@H]3CC=C4[C@H](C[C@H](O)C(=O)C4(C)C)[C@]3(C)C(=O)C[C@]12C | · | · | -21.7 | · | · | -4.1
COP(=O)(NC(=O)C(Cl)(Cl)Cl)OC | -2.6 | -9.8 | 1.1 | -10.9 | 27.5* | ·
COc1cc(/C=C/[N+](=O)[O-])ccc1O | · | 14.3 | 29.2* | -9.9 | 3.8 | -6.2
CCOc1cc2c(cc1OCC)-n1cccc1C(c1ccc(C)cc1C)NC2 (stereo unspecified) | -1.3 | -7.6 | -0.4 | -9.1 | 26.4* | 3.2
COc1ccc(C#Cc2ccc([C@H]3[C@H](CO)N4CCCCN(C(=O)Cc5cccnc5)C[C@@H]34)cc2)cc1 | · | · | · | -7.0 | -7.6 | 2.8
FC(F)(F)CN1C[C@@H]2C(c3ccccc3)[C@H](C1)N2CC1CC1 (stereo partly specified) | · | -16.3 | · | · | · | ·
CCOc1cccc(CNCCc2c(C)[nH]c3ccc(OC(F)(F)F)cc23)c1O | 7.2 | 0.9 | -11.2 | 21.2 | 39.5* | 12.1
Cc1ccnc(NC(=O)CCCc2ccc(N(CCCl)CCCl)cc2)n1 | 10.6 | 5.3 | -0.3 | 30.5 | 25.7* | -11.4
Cc1ccc(/C=C2\C(=O)NC(=S)N(c3ccccc3F)C2=O)s1 | 22.1 | 0.0 | -4.7 | · | · | ·
CCc1cc(OC)c(CCN)cc1OC | · | · | · | -6.4 | · | ·
O=C(NC1CCCCC1)Oc1cc2oc(=O)sc2cc1Cl | 67.1* | -8.2 | 1.4 | -14.2 | -44.0 | ·
CCOc1cc2c(cc1OCC)-n1cccc1C(c1cc(C)c(OC)cc1C)NC2 (stereo unspecified) | -0.4 | -2.7 | 1.8 | -4.1 | 4.7 | 4.1
CC12CC[C@H]3[C@@H](CCC4(O)C[C@H](O)CCC34/C=N/NC(=O)c3ccccc3O)C1(O)CCC2C1=CC(=O)OC1 (stereo partly specified) | -1.4 | -1.3 | 31.7* | 27.8 | -6.7 | ·
